Screens from PubChem BioAssay.
14-3-3 Bad PPI: inhibitors of 14-3-3 zeta/Bad binding, primary screen, biochemical, TR-FRET, bovine 14-3-3 zeta. 14-3-3 protein zeta/delta (Bos taurus), P63103. TR-FRET 14-3-3zeta/Dy647-pBad peptide displacement, 1 h. inhibition, % at 21.7 µM. 0.71% of 220,000 active. AID 781, 2007;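 active = inhibition above about 70%, limit read from the data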;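 note: 0% = full 14-3-3 plus peptide FRET controls and 100% = background without 14-3-3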
Wee1 degr inh: Wee1 degradation inhibitors, primary screen, cell-based, HeLa, Wee1K328M-luciferase, luminescence. Wee1-like protein kinase (Homo sapiens), P30291. HeLa Luc-Wee1K328M stability; 100% = proteasome inhibitor MG132 effect. reporter increase, % at 5 µM. 1.2% of 220,000 active;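 active = activation above the mean of all tested compounds plus 3 SD, set per screening run, cut at about 8.8% in these data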;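 note: cells exposed to compound for 20 h before luminescence read; 0% = DMSO alone and 100% = MG132 at 30 µM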
Target sequence (P30291 whole entry K328M): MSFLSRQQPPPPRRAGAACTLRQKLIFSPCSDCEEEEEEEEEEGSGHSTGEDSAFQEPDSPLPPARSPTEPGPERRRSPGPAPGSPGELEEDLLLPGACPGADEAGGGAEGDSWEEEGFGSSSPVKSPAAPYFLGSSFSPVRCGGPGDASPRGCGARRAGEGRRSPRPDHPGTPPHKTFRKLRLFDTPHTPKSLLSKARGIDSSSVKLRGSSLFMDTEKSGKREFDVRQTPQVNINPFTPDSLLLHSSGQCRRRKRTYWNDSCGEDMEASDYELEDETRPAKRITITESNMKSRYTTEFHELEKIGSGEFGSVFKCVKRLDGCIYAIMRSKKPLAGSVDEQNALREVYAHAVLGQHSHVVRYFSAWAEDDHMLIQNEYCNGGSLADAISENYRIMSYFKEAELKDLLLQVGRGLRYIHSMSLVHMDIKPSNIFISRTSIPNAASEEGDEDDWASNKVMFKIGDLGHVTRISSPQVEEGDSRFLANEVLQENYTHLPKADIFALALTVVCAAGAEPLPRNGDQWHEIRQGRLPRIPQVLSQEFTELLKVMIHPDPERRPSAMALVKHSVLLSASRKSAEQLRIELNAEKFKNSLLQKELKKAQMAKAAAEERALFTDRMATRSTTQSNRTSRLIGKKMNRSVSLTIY
eIF4E-4G inh: eIF4E–eIF4G protein interaction inhibitors, primary screen, biochemical, uHTS, TR-FRET, eIF4GI fragment; inhibition, % at 21.7 µM; TR-FRET eIF4E-eIF4GI(517-606) binding, 2 h; Eukaryotic translation initiation factor 4E (Mus musculus) + Eukaryotic translation …; AID 782, 2007; 0.37% of 220,000 active;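 note: 0% = full FRET control wells and 100% = background wells lacking eIF4GI fragment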
RBBP9 inh: human RBBP9 inhibitors, primary screen, biochemical, fluorescence polarization, FP-Rh probe, HTS; Serine hydrolase RBBP9 (Homo sapiens), O75884; recombinant RBBP9; inhibition, % at 7.94 µM; 0.2% of 220,000 active; AID 1515, 2009;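 active = inhibition above the campaign mean of all tested compounds plus 3 SD, cut at about 14% in these data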;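 note: plate controls were DMSO wells with RBBP9 for no effect and wells lacking RBBP9 protein for full effect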
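System: RBBP9 protein / Quantity: 2.5 µM RBBP9 dispensing solution, before mixing / Also added: Serine-hydrolase probe FP-Rh, 375 nM pre-mixing / Dosing: 7.94 µM single dose, 0.794% DMSO / Timing: enzyme-compound preincubation 30 min, then probe labeling 45 min, 25 °C / Signal: FP readout at 525/598 nm / Controls: DMSO-treated enzyme wells and wells lacking RBBP9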
NCF1 inh: p47phox/p22phox peptide binding inhibitors, primary screen, biochemical, uHTS, NADPH oxidase regulatory subunit; Neutrophil cytosol factor 1 (Homo sapiens), P14598; fluorescence polarization, 2 h; inhibition, % at 24.7 µM; 0.53% of 220,000 active; AID 1274, 2008;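 note: 0% = p47phox with labelled peptide and 100% = labelled peptide alone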
* marks the source's active call; other numbers are inactive results; · = not tested or not shown; [ ] = remark or other dose. In the library only some 2.8% were active in any assay of this set; here they are far more common.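 Rule for the calls, unless noted: active = inhibition above about 30% (limit read from the data); inactive = the rest.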

SMILES	14-3-3 Bad PPI	Wee1 degr inh	eIF4E-4G inh	RBBP9 inh	NCF1 inh
COCCNC(=O)[C@H](C)[C@H]1C[C@]1(C)[C@H](NC(=O)OCc1ccccc1)c1ccccc1	10	9.1*	3	-11	-1
O=C(CN1CCN(c2ccc(F)cc2)CC1)NCc1cccs1	17	9.0*	3	-1	-5
CSc1nc(Cl)c(C#N)c(-c2ccc(C)cc2)n1	77*	-1	-7	-3	-3
COc1ccc(OCC(O)CN2CCN(Cc3ccc4c(c3)OCO4)CC2)cc1 (stereo unspecified)	-14	-1	-1	-4	1
CCc1ccc(N(C(=O)c2csnn2)C(C(=O)NCc2ccccc2)c2ccco2)cc1 (stereo unspecified)	95*[fluorescence artefact?]	-1	9	-10	5
Cc1nc(NC(=O)c2ccc(Cl)cc2)sc1-c1csc(Nc2cccc(F)c2)n1	73*	0	-11	-7	158*
CC(=O)c1cccc(OCC(=O)N(C)CC(=O)Nc2ccc(F)cc2)c1	-3	-1	7	-3	-3
COc1ccc(N2C(=O)CC(NNc3ncc(Cl)cc3Cl)C2=O)cc1 (stereo unspecified)	-23	2	0	-7	-4
Cc1ccccc1-n1c(SCC(=O)N/N=C/c2c(C)nn(-c3ccccc3)c2C)nc2ccccc2c1=O	89*	0	-1	-26	-4
O=C(COC(=O)COc1ccccc1[N+](=O)[O-])Nc1cccc(Br)c1	-9	-1	1	-5	-5
S=C(Nc1ccccc1Cl)N1CCCC1	-13	4	0	-5	2
CC(=O)N1CCn2c3ccc(C)cc3c3cccc1c32	-1	3	-1	-7	-4
O=C(N1CCOCC1)N1CCN(C(=O)N2CCOCC2)CC1	·	2	·	-8	·
COc1ccc(-n2nnc3c(=O)n(CC(=O)Nc4cc(C)on4)cnc32)cc1OC	-8	0	-4	-5	-5
Cn1c(CCCOc2ccc(Cl)cc2Cl)nnc1SCC(=O)Nc1nccs1	4	-1	-35	-2	-11
NC(=O)Nc1ccc(C(=O)OCC(=O)Nc2ccc(Cl)cn2)cc1	-3	2	5	-5	-14
CCn1c(SCC(=O)NC(=O)NCc2ccco2)nc2sc(C)c(C)c2c1=O	3	9.8*	5	-7	-23
CC(c1n[nH]c(=S)n1-c1ccccc1)N1CCCCC1 (stereo unspecified)	-4	1	-2	-2	-3
COc1ccc(O)c(/C=C(\C#N)C(=O)Nc2cccnc2)c1	20	5	37*	-7	-8
O=C(Cn1c2c(sc1=O)C1c3ccccc3OCC1CS2)Nc1ccc(Cl)c(Cl)c1 (stereo unspecified)	-9	1	-6	-13	-12
COc1ccc(N2CCN(C(=O)CN(c3cccc(Br)c3)S(C)(=O)=O)CC2)cc1	18	-4	8	-4	-6
Cc1ccc2nc(N(CCCN(C)C)C(=O)c3sc4ccccc4c3Cl)sc2c1	2	1	-3	-5	8
O=C1Nc2ccccc2/C1=N/N=C/c1ccc(-c2ccc([N+](=O)[O-])cc2)o1	95*	-1	15	6	51*
O=C(OCC(=O)N1CCCCC1)c1cc2ccccc2cc1O	-7	0	0	-5	16
CCOc1ccc(-n2c(-c3ccco3)n[nH]c2=S)cc1	8	1	34*[fluorescence artefact?]	-9	-4
SMILES	14-3-3 Bad PPI	Wee1 degr inh	eIF4E-4G inh	RBBP9 inh	NCF1 inh
CC1CCCC(NC(=S)Nc2cccc(S(=O)(=O)N(C)C)c2)C1C (stereo unspecified)	-4	-1	-2	-16	-7
S=C(N/N=C1\CCc2ccccc21)NC1CCCCC1	-6	0	1	-9	-16
CCOc1cc(CNc2ccccc2SC)ccc1O	18	-1	-4	2	-6
CC(C)CC(C(=O)OCC(=O)Nc1ncc(Cl)cc1Cl)N1C(=O)c2ccccc2C1=O (stereo unspecified)	38	11*	10	1	-17
O=C(O)c1ccc(N2C(=O)/C(=C/c3ccc(-c4ccc([N+](=O)[O-])cc4)o3)C=C2c2ccccc2)cc1	94*	-1	76*	-6	-39
O=C(Nc1cnn(C23CC4CC(CC(C4)C2)C3)c1)c1cnn2c(C(F)(F)F)cc(-c3ccco3)nc12	77*	-2	7	-10	33*
Cn1ccc(-c2ccccc2)n1	-4	-2	-2	-7	-1
COc1cc(S(=O)(=O)Nc2ccc3cn[nH]c3c2)ccc1Cl	-1	3	1	-8	-16
Cc1ccsc1CNC1C2CC3CC(C2)CC1C3 (stereo unspecified)	-2	1	0	-6	-8
CC(=O)N1C(=O)C(=C2C=C(C)OC(C)=C2)c2ccccc21	-2	-1	5	-6	-58
CCCNC(=O)COc1ccc(S(=O)(=O)Nc2ccc(C)cc2)cc1	1	1	-3	-2	-12
O=c1cc2c(=O)oc3cc(O)c(O)oc3c2c(O)c1O	89*	2	22	-1	-17
COCc1n[nH]c(=S)n1-c1ccccc1	-8	-2	-11	2	-5
Cc1ccc(OCC(O)CN2CCN(Cc3ccc4c(c3)OCO4)CC2)c(C)c1 (stereo unspecified)	77*	-1	8	-6	1
Cc1nn(CC(=O)NCCc2ccc(Cl)cc2Cl)c(C)c1[N+](=O)[O-]	15	3	3	-7	-57
COCCCNCC(=O)c1c(N)n(Cc2ccccc2)c(=O)n(C)c1=O	75*	1	9	6	-7
c1ccc2c(c1)OCc1cn[nH]c1-2	2	-4	51*	-4	1
CCOc1ncccc1C(=O)OCC(=O)N1CCc2ccccc21	-3	0	1	-5	-6
COc1ccc(NC(=S)NCCCCCC(=O)C[N+](=O)[O-])cc1	-4	-3	2	4	6
CCCCOc1ccc(C(=O)NCc2ccccn2)cc1	-6	1	8	-3	38*
Cc1cc(C(=O)CN2C(=O)NC3(CCCCC3)C2=O)c(C)n1Cc1ccc2c(c1)OCO2	3	9.2*	-1	-5	-12
Cc1ccc2sc(N(CCCN(C)C)C(=O)c3nc4ccccc4s3)nc2c1C	21	7	3	2	32*
S=C(Nc1cccc(Cl)c1Cl)N1CCC2(CC1)OCCO2	9	0	91*	-9	5
O=C(CSc1nc2c(c(C(F)(F)F)n1)CCc1ccccc1-2)NCc1ccccc1	-10	-2	5	1	-8
Cc1nc(COC(=O)c2cc(O)c3ccccc3c2O)cs1	57	0	20	10	49*
O=C(Nc1nccs1)c1cccc(N2C(=O)c3cccc4c([N+](=O)[O-])ccc(c34)C2=O)c1	77*[fluorescence artefact?]	1	-40	1	19
